The source made the active and inactive calls. The rule behind the calls is not given here.
What was measured:
[1] = Hepatotoxicity in nude mouse xenografted with human MCF7 cells assessed as slight increase in serum aspartate transaminase level at 22.5 to 45 mg/kg/day, ip administered for 21 days by automatic biochemical analyzer; type: toxicity, organism-based; settings: in vivo, 504 h
[2] = Toxicity in nude mouse xenografted with human MCF7 cells assessed as effect on kidney morphological changes at 22.5 to 45 mg/kg/day, ip administered for 21 days by HE staining analysis; type: organism-based; settings: in vivo, 504 h
[3] = Toxicity in nude mouse xenografted with human MCF7 cells assessed as effect on spleen morphological changes at 22.5 to 45 mg/kg/day, ip administered for 21 days by HE staining analysis; type: organism-based; settings: in vivo, 504 h
[4] = system: MCF7; assay: Cytotoxicity against human MCF7 cells assessed as reduction in cell viability measured after 48 to 72 hrs by MTT assay; type: cell-based
In short: (§1)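 Cells seeded at 3 × 10^3 per well in 96-well plates, incubated overnight, then given fresh medium with a range of drug concentrations for 48 h or 72 h. MTT added (final 500 µg/mL) for 4 h, formazan dissolved in DMSO, absorbance at 570 nm; IC50 derived. Mean ± SD of 3 independent tests.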

[5] = system: MCF7; assay: Inhibition of epithelial-mesenchymal transition in human MCF7 cells assessed as decrease in vimentin expression level at 2 to 10 uM after 48 hrs by Western blot analysis; type: functional, cell-based
In short: (§2)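 MCF-7 cells in RPMI 1640 with 10% FBS, 37 °C, 5% CO2, exposed to no drug, 2 or 10 µM for 48 h. RIPA lysates, BCA quantitation, 8% SDS-PAGE, PVDF transfer, primary antibodies overnight 4 °C, secondary 2 h RT, ECL and densitometry for ZO-1, E-cadherin, N-cadherin, vimentin. Mean ± SD of 3 independent tests.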

[6] = system: HUVEC; assay: Reduction in SHC expression in HUVEC at 2 to 10 uM after 48 hrs by Western blot analysis; type: functional, cell-based; settings: Homo sapiens
In short: (§3)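 HUVECs grown in RPMI 1640 with 10% FBS, 37 °C, 5% CO2; treated with no drug, 2 or 10 µM for 48 h. Lysed in RIPA with protease/phosphatase inhibitors on ice 30 min, protein by BCA, 8% SDS-PAGE, PVDF transfer, milk block, primary antibody overnight 4 °C, secondary 2 h RT; ECL detection, densitometry. Probed VEGF-R, FAK, p-FAK, SHC.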

[7] = Toxicity in nude mouse xenografted with human MCF7 cells assessed as effect on lung morphological changes at 22.5 to 45 mg/kg/day, ip administered for 21 days by HE staining analysis; type: organism-based; settings: in vivo, 504 h
[8] = system: SK-N-SH; assay: Antitumour activity against human SK-N-SH cells assessed as cell growth inhibition measured after 72 hrs by SRB assay; type: functional, cell-based
In short: (§4)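 Exponentially growing cells trypsinized, seeded at 5 × 10^4 cells/mL in 96-well plates, cultured overnight, then exposed to compounds for 72 h. Cells fixed with 10% TCA 1 h, stained with SRB 15 min, dye dissolved in Tris-HCl, absorbance read; 50% growth-inhibitory concentration calculated.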

[9] = system: HUVEC; assay: Reduction in VEGFR expression in HUVEC at 2 to 10 uM after 48 hrs by Western blot analysis; type: functional, cell-based; settings: Homo sapiens; in short: as §3
[10] = system: MCF7; assay: Antitumour activity against human MCF7 cells xenografted in nude mouse assessed as decrease in tumour weight at 22.5 to 45 mg/kg/day, ip administered for 21 days; type: functional, organism-based
In short: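 Nude mice (male/female, 4–6 weeks) injected subcutaneously in right forelimb with 5 × 10^7 MCF-7 cells in 200 µL saline; at mean tumour 100 mm3 randomized (n = 5/group): saline 0.2 mL/day, 22.5 or 45 mg/kg/day ip for 21 days. Body weight and tumour volume (length × width²/2) every other day; tumours weighed at day 21.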

[11] = system: A549; assay: Antitumour activity against human A549 cells assessed as cell growth inhibition measured after 72 hrs by SRB assay; type: functional, cell-based; settings: A549, 72 h; in short: as §4
[12] = system: MGC-803; assay: Cytotoxicity against human MGC803 cells assessed as reduction in cell viability measured after 48 to 72 hrs by MTT assay; type: cell-based; in short: as §1
[13] = system: MCF7; assay: Antimigratory activity against human MCF7 cells at 2 to 10 uM measured after 48 hrs by wound healing assay; type: functional, cell-based
In short: (§5)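 Cells seeded in 6-well plates, monolayer scratched with pipette tip, washed twice, kept in medium with 2% FBS. Gaps imaged, then drug added (0, 2 or 10 µM for HUVEC and MCF-7); gaps re-imaged after 48 h and migration rate calculated. Three independent experiments; one-way ANOVA.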

[14] = system: HUVEC; assay: Antimigratory activity against HUVEC at 2 to 10 uM measured after 48 hrs by wound healing assay; type: functional, cell-based; settings: Homo sapiens; in short: as §5
[15] = system: HET-1A; assay: Cytotoxicity against human HET-1A cells assessed as reduction in cell viability measured after 48 to 72 hrs by MTT assay; type: cell-based; in short: as §1
[16] = system: SMMC-7721; assay: Antitumour activity against human SMMC7721 cells assessed as cell growth inhibition measured after 72 hrs by SRB assay; type: functional, cell-based; settings: SMMC-7721, 72 h; in short: as §4
[17] = system: ECa-109 cell line; assay: Antitumour activity against human EC109 cells assessed as cell growth inhibition measured after 72 hrs by SRB assay; type: functional, cell-based; settings: ECa-109, 72 h; in short: as §4
[18] = system: B16; assay: Antitumour activity against mouse B16 cells assessed as cell growth inhibition measured after 72 hrs by SRB assay; type: functional, cell-based; settings: B16, 72 h; in short: as §4
[19] = system: HEK293; assay: Cytotoxicity against human HEK293 cells measured after 48 to 72 hrs by MTT assay; type: cell-based; in short: as §1
[20] = system: MCF7; assay: Inhibition of epithelial-mesenchymal transition in human MCF7 cells assessed as decrease in N-cadherin expression level at 2 to 10 uM after 48 hrs by Western blot analysis; type: functional, cell-based; in short: as §2
[21] = Hepatotoxicity in nude mouse xenografted with human MCF7 cells assessed as slight increase in serum alanine transaminase level at 22.5 to 45 mg/kg/day, ip administered for 21 days by biochemical automatic analyzer; type: toxicity, organism-based; settings: in vivo, 504 h
[22] = target: Focal adhesion kinase 1 (Homo sapiens) (UniProt Q05397); assay: Reduction in FAK phosphorylation in HUVEC at 2 to 10 uM after 48 hrs by Western blot analysis; type: cell-based; in short: as §3
[23] = system: MCF7; assay: Antimigratory activity against human MCF7 cells at 2 to 10 uM measured after 24 hrs by transwell assay; type: functional, cell-based
In short: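 Cells seeded on upper side of polycarbonate transwell filters in serum-free medium, drug at 0, 2 or 10 µM; complete serum-containing medium in lower chamber as chemoattractant. After 24 h migrated cells fixed in 4% paraformaldehyde 20 min, crystal violet stained 20 min, imaged and counted. Three independent experiments.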

[24] = Toxicity in nude mouse xenografted with human MCF7 cells assessed as liver edema at 22.5 to 45 mg/kg/day, ip administered for 21 days by HE staining analysis; type: organism-based; settings: in vivo, 504 h
[25] = system: HUVEC; assay: Effect on FAK expression in HUVEC at 2 to 10 uM after 48 hrs by Western blot analysis; type: functional, cell-based; settings: Homo sapiens; in short: as §3
[26] = system: Chorioallantoic membrane; assay: Antiangiogenic activity in chicken chorioallantoic membrane assessed as reduction in neovascularization at 50 ug/ml measured after 72 hrs by CAM assay; type: functional; settings: Gallus gallus
In short: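 Fertilized chicken eggs incubated 6 days at 37 °C; shell windowed and CAM treated (compounds and controls at […] as printed; saline vehicle control). Eggs re-incubated humidified; membranes fixed and harvested after 72 h. Angiogenesis scored by counting blood vessels and imaging neovascular zones; ten eggs per group.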

[27] = system: HUVEC; assay: Cytotoxicity against HUVEC assessed as reduction in cell viability measured after 48 to 72 hrs by MTT assay; type: cell-based; settings: human; in short: as §1

Focal adhesion kinase 1 (Homo sapiens), sequence (Q05397 2-1052 limits assumed): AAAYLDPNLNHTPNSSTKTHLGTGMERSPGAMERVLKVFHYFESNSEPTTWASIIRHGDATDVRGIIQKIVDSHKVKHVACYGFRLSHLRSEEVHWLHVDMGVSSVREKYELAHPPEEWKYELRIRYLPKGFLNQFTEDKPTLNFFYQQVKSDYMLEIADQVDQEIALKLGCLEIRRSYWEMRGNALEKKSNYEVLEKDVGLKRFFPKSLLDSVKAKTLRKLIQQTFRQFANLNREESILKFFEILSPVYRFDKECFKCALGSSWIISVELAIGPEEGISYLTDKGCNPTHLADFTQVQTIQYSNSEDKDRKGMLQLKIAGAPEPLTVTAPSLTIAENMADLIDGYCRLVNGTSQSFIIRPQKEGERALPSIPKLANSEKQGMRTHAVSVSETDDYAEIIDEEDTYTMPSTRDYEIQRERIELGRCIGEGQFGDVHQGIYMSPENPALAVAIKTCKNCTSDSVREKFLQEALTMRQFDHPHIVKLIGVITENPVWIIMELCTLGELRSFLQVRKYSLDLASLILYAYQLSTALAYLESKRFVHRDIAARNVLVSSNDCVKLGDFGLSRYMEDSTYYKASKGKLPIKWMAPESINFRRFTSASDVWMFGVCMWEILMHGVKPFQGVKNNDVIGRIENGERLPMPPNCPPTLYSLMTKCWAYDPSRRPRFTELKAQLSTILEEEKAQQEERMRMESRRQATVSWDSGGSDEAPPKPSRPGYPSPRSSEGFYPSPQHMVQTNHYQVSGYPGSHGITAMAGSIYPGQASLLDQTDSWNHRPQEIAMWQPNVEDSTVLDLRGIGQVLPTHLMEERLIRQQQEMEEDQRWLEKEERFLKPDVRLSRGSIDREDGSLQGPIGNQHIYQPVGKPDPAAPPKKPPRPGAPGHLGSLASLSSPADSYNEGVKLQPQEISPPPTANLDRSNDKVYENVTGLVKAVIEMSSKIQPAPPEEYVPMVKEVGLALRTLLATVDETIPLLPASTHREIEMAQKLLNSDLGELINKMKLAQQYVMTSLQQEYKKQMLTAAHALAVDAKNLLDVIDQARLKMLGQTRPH

IC50 [8]: 24.7 µM
IC50 [11]: 23.2 µM
IC50 [16]: 4.3 µM
IC50 [18]: 17.9 µM
inhibition [22]: Active
SMILES: COc1cc2c(cc1O)CC[C@@H]1[C@@H]2CC[C@]2(C)C(=O)/C(=C/c3ccc(Cl)cc3)C[C@@H]12
Activity [1]: Toxic
Activity [2]: Non-Toxic
Activity [3]: Non-Toxic
IC50 [4]: 77 µM
inhibition [5]: Active
inhibition [6]: Active
Activity [7]: Non-Toxic
inhibition [9]: Active
inhibition [10]: Active
Activity [12]: Toxic
Activity [13]: Active
Activity [14]: Active
IC50 [15]: > 100 µM
IC50 [17]: 14.7 µM
IC50 [19]: > 100 µM
inhibition [20]: Active
Activity [21]: Toxic
Activity [23]: Active
Activity [24]: Toxic
Activity [25]: inactive
inhibition [26]: Active
Activity [27]: Toxic

Reference: ChEMBL document CHEMBL4393712, “Discovery of chalcone-modified estradiol analogs as antitumour agents that Inhibit tumour angiogenesis and epithelial to mesenchymal transition” (Eur J Med Chem, 2019)
